Data set [1] is described as follows: fT>MIC required for 50% inhibition of methicillin-susceptible Staphylococcus aureus 29213 infection in neutropenic BALB/cAnNCr mouse. The data set is classed as functional.
Data set [2] relates to Staphylococcus aureus. The experiment in a line: Antimicrobial activity against community acquired methicillin-resistant Staphylococcus aureus 146 infected in BALB/cAnNCr mouse assessed as decrease in bacterial density in lungs at 1 to 25 mg/kg, sc administered as 1 to 5 times/day after 24 hrs […] relative to control. In kind it is functional. The settings on record: route subcutaneous. The gist of the method: (§1)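 Female BALB/cAnNCr mice (7–9 weeks) were made neutropenic with cyclophosphamide i.p. at 250 mg/kg on day −4 and 100 mg/kg on day −1. Under isoflurane, mice received an oral inoculum in 3% mucin/saline, with nostrils blocked until aspiration. Drug (1–25 mg/kg s.c., once to five times daily, water vehicle) or sham started 6 h post-inoculation. Lungs were harvested at 24 h, homogenized and plated on blood and Columbia agar at 35°C. Mean log10 CFU/ml was compared with the 0-h untreated baseline; 5 mice per group.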

Data set [3] concerns Staphylococcus aureus. The experiment in a line: Antimicrobial activity against hospital acquired methicillin-resistant Staphylococcus aureus 149 infected in BALB/cAnNCr mouse assessed as decrease in bacterial density in lungs at 1 to 25 mg/kg, sc administered as 1 to 5 times/day after 24 hrs […] relative to control. The data set is classed as functional. The settings on record: route subcutaneous. The method, boiled down: as §1

A short description of data set [4]: fAUC/MIC in neutropenic BALB/cAnNCr mouse plasma infected with Staphylococcus aureus at 1 to 25 mg/kg, sc administered 1 to 5 times/day after 24 hrs by HPLC. In kind it is functional. The settings on record: route subcutaneous. The method, boiled down:
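Exposure indices used free plasma drug, correcting with 19% mouse protein binding supplied by the sponsor. The regimens were s.c. 1–25 mg/kg given 1–5 times daily for 24 h to neutropenic mice with S. aureus pneumonia. MICs were determined in triplicate by CLSI broth microdilution. PK came from the single-dose HPLC study.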

Data set [5] concerns Staphylococcus aureus. Briefly: Antimicrobial activity against community acquired methicillin-resistant Staphylococcus aureus 147 by broth microdilution method. The data set is classed as functional. The gist of the method: (§2)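 Broth microdilution run in triplicate following CLSI guidelines. Isolates were stored at –80°C in double-strength skim milk and subcultured twice on Trypticase soy agar with 5% sheep blood before testing.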
A general note: Broth dilution looks for growth in wells or tubes with falling amounts of substance.

The subject of data set [6] is Staphylococcus aureus. Briefly: Antimicrobial activity against community acquired methicillin-resistant Staphylococcus aureus 147 infected in BALB/cAnNCr mouse assessed as decrease in bacterial density in lungs at 1 to 25 mg/kg, sc administered as 1 to 5 times/day after 24 hrs […] relative to control. The data set is classed as functional. The settings on record: route subcutaneous. The gist of the method: as §1

A short description of data set [7]: fT>MIC required for 50% inhibition of hospital acquired Staphylococcus aureus 149 infection in neutropenic BALB/cAnNCr mouse. In kind it is functional.
Data set [8] in a line: fT>MIC required for stasis inhibition of hospital acquired methicillin-resistant Staphylococcus aureus 56 infection in neutropenic BALB/cAnNCr mouse. The data set is classed as functional. The method, boiled down: (§3)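 Same neutropenic murine pneumonia model, with 24-h lung log10 CFU change (5 mice per group; 1–25 mg/kg s.c., 1–5 times daily). […] ED50, ED80 and stasis exposures were taken from a sigmoid Emax fit for each isolate.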

The next data set deals with Mus musculus. The experiment in a line: Volume of distribution in neutropenic BALB/cAnNCr mouse infected with Staphylococcus aureus at 10 mg/kg, sc administered as single dose after 6 hrs of infection. The data set is classed as ADME, organism-based. Further details: dose 10 mg/kg, route subcutaneous. The settings on record: in vivo. The method, boiled down:
(§4)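 Neutropenic female mice (cyclophosphamide i.p. 250 mg/kg day −4, 100 mg/kg day −1) with HA-MRSA 56 pneumonia (oral inoculum, 10^7 CFU/ml in 3% mucin). Single s.c. dose in sterile water. Plasma by intracardiac puncture at 0.25–4 h, six mice per time point, stabilized with citric acid. Assayed by validated HPLC (LOQ 0.01 µg/ml). Parameters from one-compartment analysis.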

Data set [9] concerns Staphylococcus aureus. Briefly: Antimicrobial activity against Staphylococcus aureus infected in BALB/cAnNCr mouse assessed as decrease in bacterial density in lungs relative to control at 1 to 25 mg/kg, sc administered as 1 to 5 times/day after 24 hrs […]. The data set is classed as functional. The settings on record: dose mg/kg 1-5; route subcutaneous. The gist of the method: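 Neutropenic mice given oral S. aureus inoculum (10^7 CFU/ml in 3% mucin). s.c. dosing of 1–25 mg/kg, once to five times daily, began 6 h post-infection and ran 24 h, five mice per group, with sham-treated controls. Lung homogenates were plated on blood and Columbia agar at 35°C up to 48 h. Log10 CFU/ml at 24 h was compared with untreated controls.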

The nature of data set [10]: Cmax in neutropenic BALB/cAnNCr mouse infected with Staphylococcus aureus at 10 mg/kg, sc administered as single dose after 6 hrs of infection. The data set is classed as ADME, organism-based. Further details: dose 10 mg/kg, route subcutaneous. The settings on record: in vivo. The gist of the method:
as §4

Data set [11] can be described thus: Elimination clearance in neutropenic BALB/cAnNCr mouse infected with Staphylococcus aureus at 25 mg/kg, sc administered as single dose after 6 hrs of infection. In kind it is ADME, organism-based. Further details: dose 25 mg/kg, route subcutaneous. The settings on record: in vivo. The method, boiled down: as §4
Data set [12] can be described thus: fT>MIC required for stasis inhibition of hospital acquired methicillin-resistant Staphylococcus aureus 152 infection in neutropenic BALB/cAnNCr mouse. In kind it is functional. The gist of the method: as §3
Data set [13] in a line: fT>MIC required for 50% inhibition of hospital acquired Staphylococcus aureus 152 infection in neutropenic BALB/cAnNCr mouse. The data set is classed as functional.
The nature of data set [14]: fT>MIC required for stasis inhibition of methicillin-suceptible Staphylococcus aureus 29213 infection in neutropenic BALB/cAnNCr mouse. The data set is classed as functional.
Data set [15] relates to Staphylococcus aureus. Briefly: Antimicrobial activity against community acquired methicillin-resistant Staphylococcus aureus 144 infected in BALB/cAnNCr mouse assessed as decrease in bacterial density in lungs at 1 to 25 mg/kg, sc administered as 1 to 5 times/day after 24 hrs […] relative to control. In kind it is functional. The settings on record: route subcutaneous. The method, boiled down: as §1

For data set [16], the system named is Staphylococcus aureus. The experiment in a line: Antimicrobial activity against hospital acquired methicillin-resistant Staphylococcus aureus 152 infected in BALB/cAnNCr mouse assessed as decrease in bacterial density in lungs at 1 to 25 mg/kg, sc administered as 1 to 5 times/day after 24 hrs […] relative to control. In kind it is functional. The settings on record: route subcutaneous. The gist of the method: as §1

The nature of data set [17]: fT>MIC required for 80% inhibition of hospital acquired methicillin-resistant Staphylococcus aureus 152 infection in neutropenic BALB/cAnNCr mouse. The data set is classed as functional. The method, boiled down:
as §3

A short description of data set [18]: Elimination clearance in neutropenic BALB/cAnNCr mouse infected with Staphylococcus aureus at 10 mg/kg, sc administered as single dose after 6 hrs of infection. The data set is classed as ADME, organism-based. The arrangement: dose 10 mg/kg, route subcutaneous. The settings on record: in vivo. The gist of the method: as §4
A short description of data set [19]: fT>MIC required for stasis inhibition of community acquired methicillin-resistant Staphylococcus aureus 147 infection in neutropenic BALB/cAnNCr mouse. In kind it is functional. The gist of the method:
as §3

Data set [20] deals with Staphylococcus aureus. The experiment in a line: Antimicrobial activity against methicillin-susceptible Staphylococcus aureus ATCC 25923 by broth microdilution method. In kind it is functional. The method, boiled down:
as §2

A short description of data set [21]: fT>MIC required for stasis inhibition of community acquired methicillin-resistant Staphylococcus aureus 144 infection in neutropenic BALB/cAnNCr mouse. In kind it is functional. The gist of the method: as §3
Data set [22] can be described thus: AUC (0 to infinity) in neutropenic BALB/cAnNCr mouse infected with Staphylococcus aureus at 2.5 mg/kg, sc administered as single dose after 6 hrs of infection. The data set is classed as ADME, organism-based. Further details: time infinity, dose 2.5 mg/kg, route subcutaneous. The settings on record: plasma. The method, boiled down:
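Female BALB/cAnNCr mice (7-9 weeks, 15-22 g) made neutropenic with cyclophosphamide, 250 mg/kg i.p. on day -4 and 100 mg/kg i.p. on day -1. Infected by oral aspiration of HA-MRSA 56 (10^7 CFU/ml in 3% mucin/saline). Single s.c. dose in sterile water given 6 h post-challenge. Plasma (EDTA, citric acid-stabilized) taken at 0.25-4 h, six mice per time point. Assayed by validated HPLC (LOQ 0.01 µg/ml); one-compartment analysis.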

The structures appear in SMILES notation. ≈ marks a conversion by molar mass, not a printed value.

A word on the MIC: it is the least concentration at which growth counts as inhibited. Read a high MIC as a less susceptible organism. Broadly, the Cmax is the maximum level reached in the sampled fluid or tissue. The CL/F is clearance divided by bioavailability, as obtained after extravascular dosing. What is called AUC(0-inf) is the area under the concentration-time curve extrapolated to infinity. A lower AUC(0-inf) goes with low exposure.

As to `Nc1nc(/C(=N/O)C(=O)N[C@@H]2C(=O)N3C(C(=O)O)=C(/C=C4\CCN([C@@H]5CCNC5)C4=O)CS[C@H]23)ns1` [CEFTOBIPROLE], the “fT>MIC” value in data set [1] was found to be 14.8%; in [7] it was 8.6%; in [8], 13.1%; in data set [12] it was 13.4%; in [13], 14%; in [14], 13.3%. For the same compound, the “fT>MIC” value in [17] stood at 15.9%; in data set [19], 14.9%; in data set [21], 13.6%. The log10cfu in the data set on Staphylococcus aureus [2] turned out to be 3.6; in the data set on Staphylococcus aureus [3], 4.1; with Staphylococcus aureus [6] it was 3.2; in the data set with Staphylococcus aureus [9] it was 2.5; with Staphylococcus aureus [15] it was 2.9; in the data set with Staphylococcus aureus [16] it was 3.8. For the same compound, in [4], the fAUC/MIC came out at 2. Besides, the MIC against Staphylococcus aureus [5] came out at 1 µg/mL (≈ 1.87 µM); with Staphylococcus aureus [20], 0.25 µg/mL (≈ 0.468 µM). Besides, in the data set on Mus musculus, the Vd amounted to 0.38 L/kg. The Cmax in data set [10] came out at 19800 ng/mL. Besides, the apparent clearance CL/F was 11.8 mL/min/kg in [11] and 10.5 mL/min/kg in [18]. In [22], this compound returned an AUC(0-inf) of 2570 ng·h/mL.

The values are drawn from ChEMBL document CHEMBL1275429, “Pharmacodynamic characterization of ceftobiprole in experimental pneumonia caused by phenotypically diverse Staphylococcus aureus strains” (Antimicrob Agents Chemother, 2008).
